# Columns and labels:
# Human alphaherpesvirus 2 [1] = assay: Concentration required to inhibit HSV-2 strain 186 cytopathic effect by 50% was measured by plaque reduction assay; type: functional; details: for IC50: Human alphaherpesvirus 2, read-out: ID50 (the source's name)
# Method in brief: (§1)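 Plaque reduction in confluent Vero monolayers infected with 30-40 PFU of HSV-1 KOS or HSV-2 186, with 1 h adsorption at 37 °C. Cells were then overlaid with maintenance medium containing 0.75% carboxymethylcellulose and a range of compound concentrations. After 2 days at 37 °C, cells were fixed and stained and plaques counted. ID50 is the concentration giving 50% plaque reduction.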
# Human alphaherpesvirus 1 [2] = assay: Concentration required to inhibit HSV-1 strain KOS cytopathic effect by 50% was measured by plaque reduction assay; type: functional; details: for IC50: Human alphaherpesvirus 1, read-out: ID50 (the source's name); method in brief: as §1
# Vero = assay: Cytotoxicity was evaluated by measuring the dose affecting 50% of mock-infected Vero monolayers; type: functional; details: Chlorocebus sabaeus, read-out: ID50 (the source's name)
# Method in brief: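 Mock-infected confluent Vero monolayers were incubated with compound for 48 h at 37 °C and examined microscopically. Gross changes in staining, cell number or morphology were scored. The value is the dose affecting 50% of the monolayer.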
# Human alphaherpesvirus 1 [3] = assay: In vivo efficacy of compound against HSV-1 strain A133 in the mouse system model was measured at 3.1 dose(mg/kg), activity expressed as Survivors counted on day 21; 10/10; type: functional
# Method in brief: (§2)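 Female albino mice (15-18 g) were challenged ip with 0.2 mL virus suspension at (5-15) × LD50. Starting 1 h later, they were dosed sc (0.2 mL, saline) twice daily for 4 days. Doses were the maximum tolerated dose and serial dilutions of it. Groups had 5-10 mice. Survivors were counted on day 21, and ED50 (mg/kg per dose) came from logit transformation (Litchfield–Wilcoxon).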
# Human alphaherpesvirus 1 [4] = assay: In vivo efficacy of compound against HSV-1 strain A133 in the mouse system model was measured at 0.2 dose(mg/kg), activity expressed as Survivors counted on day 21; 4/10; type: functional; method in brief: as §2
# Human alphaherpesvirus 2 [5] = assay: In vivo efficacy of compound against HSV-2 strain A133 in the mouse system model was measured at 6.25 dose(mg/kg), activity expressed as Survivors counted on day 21; […]; type: functional; method in brief: as §2
# Human alphaherpesvirus 2 [6] = assay: Compound was measured for the inhibition of HSV-2 strain A133 in the mouse system model at 0.7 dose(mg/kg); type: functional; method in brief: as §2
# Human alphaherpesvirus 1 [7] = assay: In vivo efficacy of compound against HSV-1 strain A133 in the mouse system model was measured at 0.05 dose(mg/kg), activity expressed as Survivors counted on day 21; 1/10; type: functional; method in brief: as §2
# Human alphaherpesvirus 1 [8] = assay: Compound was measured for the inhibition of HSV-1 strain A133 in the mouse system model at 0.2 dose(mg/kg); type: functional; method in brief: as §2
# Human alphaherpesvirus 2 [9] = assay: In vivo efficacy of compound against HSV-2 strain CT in the mouse system model was measured at 0.1 dose(mg/kg), activity expressed as Survivors counted on day 21; 2/10
# Human alphaherpesvirus 1 [10] = assay: In vivo efficacy of compound against HSV-1 strain A133 in the mouse system model was measured at 0.8 dose(mg/kg), activity expressed as Survivors counted on day 21; 10/10; type: functional; method in brief: as §2
# Human alphaherpesvirus 2 [11] = assay: In vivo efficacy of compound against HSV-2 strain CT in the mouse system model was measured at 0.7 dose(mg/kg), activity expressed as Survivors counted on day 21; 2/10
# Human alphaherpesvirus 1 [12] = assay: In vivo efficacy of compound against HSV-1 strain A133 in the mouse system model was measured at 0.012 dose(mg/kg), activity expressed as Survivors counted on day 21; 1/10; type: functional; method in brief: as §2
# Human alphaherpesvirus 2 [13] = assay: In vivo efficacy of compound against HSV-2 strain A133 in the mouse system model was measured at 0.025 dose(mg/kg), activity expressed as Survivors counted on day 21; 0/10; type: functional; method in brief: as §2
# Human alphaherpesvirus 2 [14] = assay: In vivo efficacy of compound against HSV-2 strain CT in the mouse system model was measured at 1.6 dose(mg/kg), activity expressed as Survivors counted on day 21; 7/10
# Human alphaherpesvirus 2 [15] = assay: In vivo efficacy of compound against HSV-2 strain CT in the mouse system model was measured at 100 dose(mg/kg), activity expressed as Survivors counted on day 21; 7/10
# Human alphaherpesvirus 1 [16] = assay: In vivo efficacy of compound against HSV-1 strain A133 in the mouse system model was measured at 25 dose(mg/kg), activity expressed as Survivors counted on day 21; 2/5; type: functional; method in brief: as §2
# Human alphaherpesvirus 1 [17] = assay: In vivo efficacy of compound against HSV-1 strain A133 in the mouse system model was measured at 25 dose(mg/kg), activity expressed as Survivors counted on day 21; 1/10; type: functional; method in brief: as §2
# Human alphaherpesvirus 2 [18] = assay: In vivo efficacy of compound against HSV-2 strain A133 in the mouse system model was measured at 50 dose(mg/kg), activity expressed as Survivors counted on day 21; 1/5; type: functional; method in brief: as §2
# Human alphaherpesvirus 2 [19] = assay: In vivo efficacy of compound against HSV-2 strain A133 in the mouse system model was measured at 6.25 dose(mg/kg), activity expressed as Survivors counted on day 21; type: functional; method in brief: as §2
# Human alphaherpesvirus 1 [20] = assay: Compound was measured for the inhibition of HSV-1 strain A133 in the mouse system model at 25 dose(mg/kg); type: functional; method in brief: as §2
# Human alphaherpesvirus 2 [21] = assay: In vivo efficacy of compound against HSV-2 strain CT in the mouse system model was measured at 100dose(mg/kg), activity expressed as Survivors counted on day 21; 2/5
# Human alphaherpesvirus 1 [22] = assay: In vivo efficacy of compound against HSV-1 strain A133 in the mouse system model was measured at 6.25 dose(mg/kg), activity expressed as Survivors counted on day 21; 0/5; type: functional; method in brief: as §2
# Human alphaherpesvirus 2 [23] = assay: In vivo efficacy of compound against HSV-2 strain CT in the mouse system model was measured at 25 dose(mg/kg), activity expressed as Survivors counted on day 21; 3/5
# Human alphaherpesvirus 1 [24] = assay: In vivo efficacy of compound against HSV-1 strain A133 in the mouse system model was measured at 6.25 dose(mg/kg), activity expressed as Survivors counted on day 21; 0/10; type: functional; method in brief: as §2
# Human alphaherpesvirus 1 [25] = assay: In vivo efficacy of compound against HSV-1 strain A133 in the mouse system model was measured at 100 dose(mg/kg), activity expressed as Survivors counted on day 21; 8/10; type: functional; method in brief: as §2
# Human alphaherpesvirus 2 [26] = assay: Compound was measured for the inhibition of HSV-2 strain A133 in the mouse system model at 25 dose(mg/kg); type: functional; method in brief: as §2
# Human alphaherpesvirus 1 [27] = assay: In vivo efficacy of compound against HSV-1 strain A133 in the mouse system model was measured at 100 dose(mg/kg), activity expressed as Survivors counted on day 21; 3/5; type: functional; method in brief: as §2
# Human alphaherpesvirus 2 [28] = assay: In vivo efficacy of compound against HSV-2 strain CT in the mouse system model was measured at 25 dose(mg/kg), activity expressed as Survivors counted on day 21; 2/10
# Human alphaherpesvirus 1 [29] = assay: Compound was measured for the inhibition of HSV-1 strain A133 in the mouse system model at 1.6 dose(mg/kg); type: functional; method in brief: as §2
# Human alphaherpesvirus 2 [30] = assay: In vivo efficacy of compound against HSV-1 strain A133 in the mouse system model was measured at 1.6 dose(mg/kg), activity expressed as Survivors counted on day 21; 4/5; type: functional; method in brief: as §2
# Human alphaherpesvirus 1 [31] = assay: In vivo efficacy of compound against HSV-1 strain A133 in the mouse system model was measured at 1.6 dose(mg/kg), activity expressed as Survivors counted on day 21; 2/5; type: functional; method in brief: as §2
# Human alphaherpesvirus 1 [32] = assay: In vivo efficacy of compound against HSV-1 strain A133 in the mouse system model was measured at 0.1 dose(mg/kg), activity expressed as Survivors counted on day 21; 0/5; type: functional; method in brief: as §2
# Human alphaherpesvirus 1 [33] = assay: In vivo efficacy of compound against HSV-1 strain A133 in the mouse system model was measured at 0.4 dose(mg/kg), activity expressed as Survivors counted on day 21; 2/5; type: functional; method in brief: as §2
# Human alphaherpesvirus 2 [34] = assay: Compound was measured for the inhibition of HSV-2 strain A133 in the mouse system model at 3.1 dose(mg/kg); type: functional; method in brief: as §2
# Human alphaherpesvirus 1 [35] = assay: In vivo efficacy of compound against HSV-1 strain A133 in the mouse system model was measured at 3.1 dose(mg/kg), activity expressed as Survivors counted on day 21; 4/5; type: functional; method in brief: as §2
# Human alphaherpesvirus 2 [36] = assay: In vivo efficacy of compound against HSV-2 strain A133 in the mouse system model was measured at 6.25 dose(mg/kg), activity expressed as Survivors counted on day 21; 5/5; type: functional; method in brief: as §2
# Human alphaherpesvirus 2 [37] = assay: In vivo efficacy of compound against HSV-2 strain A133 in the mouse system model was measured at 0.8 dose(mg/kg), activity expressed as Survivors counted on day 21; 2/5; type: functional; method in brief: as §2
# Human alphaherpesvirus 2 [38] = assay: In vivo efficacy of compound against HSV-2 strain A133 in the mouse system model was measured at 3.1 dose(mg/kg), activity expressed as Survivors counted on day 21; 4/5; type: functional; method in brief: as §2
# Human alphaherpesvirus 2 [39] = assay: In vivo efficacy of compound against HSV-2 strain A133 in the mouse system model was measured at 0.4 dose(mg/kg), activity expressed as Survivors counted on day 21; 0/5; type: functional; method in brief: as §2
compound,measurement,setting,value
Nc1nc(O)c2ncn([C@@H]3C[C@H](CO)[C@@H](O)C3)c2n1,IC50,Human alphaherpesvirus 2 [1],0.44 µg/mL
same,IC50,Human alphaherpesvirus 1 [2],0.06 µg/mL
same,IC50,Vero,300 µg/mL
Nc1nc2c(ncn2[C@@H]2C[C@H](CO)[C@@H](O)[C@H]2F)c(=O)[nH]1,IC50,Human alphaherpesvirus 2 [1],70 µg/mL
same,IC50,Human alphaherpesvirus 1 [2],2.35 µg/mL
same,IC50,Vero,> 300 µg/mL
Nc1nc2c(ncn2[C@@H]2C[C@H](CO)[C@@H](O)[C@@H]2F)c(=O)[nH]1,IC50,Human alphaherpesvirus 2 [1],0.05 µg/mL
same,Survivors,Human alphaherpesvirus 1 [3],10
same,Survivors,Human alphaherpesvirus 1 [4],4
same,IC50,Human alphaherpesvirus 1 [2],0.006 µg/mL
same,Survivors,Human alphaherpesvirus 2 [5],9
same,ED50,Human alphaherpesvirus 2 [6],0.8 mg/kg
same,Survivors,Human alphaherpesvirus 1 [7],1
same,ED50,Human alphaherpesvirus 1 [8],0.2 mg/kg
same,Survivors,Human alphaherpesvirus 2 [9],2
same,Survivors,Human alphaherpesvirus 1 [10],10
same,Survivors,Human alphaherpesvirus 2 [11],2
same,Survivors,Human alphaherpesvirus 1 [12],1
same,Survivors,Human alphaherpesvirus 2 [13],0
same,IC50,Vero,> 300 µg/mL
same,Survivors,Human alphaherpesvirus 2 [14],7
"Nc1nc(O)c2ncn(C3CC(O)C(CO)C3F)c2n1 (single isomer, unassigned; (-))",ID50,Human alphaherpesvirus 2 [1],155 µg/mL
same,ID50,Human alphaherpesvirus 1 [2],15 µg/mL
Nc1nc(O)c2ncn([C@@H]3O[C@H](CO)[C@@H](O)[C@@H]3F)c2n1 [F-ARAG],IC50,Human alphaherpesvirus 2 [1],19 µg/mL
same,IC50,Human alphaherpesvirus 1 [2],5 µg/mL
same,IC50,Vero,> 100 µg/mL
Nc1nc2c(ncn2COCCO)c(=O)[nH]1 [ACYCLOVIR],IC50,Human alphaherpesvirus 2 [1],0.6 µg/mL
same,Survivors,Human alphaherpesvirus 2 [15],7
same,IC50,Human alphaherpesvirus 1 [2],0.2 µg/mL
same,Survivors,Human alphaherpesvirus 1 [16],2
same,Survivors,Human alphaherpesvirus 1 [17],1
same,Survivors,Human alphaherpesvirus 2 [18],1
same,Survivors,Human alphaherpesvirus 2 [19],0
same,ED50,Human alphaherpesvirus 1 [20],~50 mg/kg
same,ED50,"Human alphaherpesvirus 1 [20]; Human alphaherpesvirus 1, read-out: ED50",58 mg/kg
same,Survivors,Human alphaherpesvirus 2 [21],2
same,Survivors,Human alphaherpesvirus 1 [22],0
same,Survivors,Human alphaherpesvirus 2 [23],3
same,Survivors,Human alphaherpesvirus 1 [24],0
same,Survivors,Human alphaherpesvirus 1 [25],8
same,ED50,Human alphaherpesvirus 2 [26],58 mg/kg
same,Survivors,Human alphaherpesvirus 1 [27],3
same,IC50,Vero,> 300 µg/mL
same,Survivors,Human alphaherpesvirus 2 [28],2
"Nc1nc(O)c2ncn(C3CC(O)C(CO)C3F)c2n1 (single isomer, unassigned; (+))",ID50,Human alphaherpesvirus 2 [1],0.77 µg/mL
same,ED50,Human alphaherpesvirus 1 [29],0.97 mg/kg
same,ID50,Human alphaherpesvirus 1 [2],0.16 µg/mL
same,Survivors,Human alphaherpesvirus 2 [30],4
same,Survivors,Human alphaherpesvirus 1 [31],2
same,Survivors,Human alphaherpesvirus 1 [32],0
same,Survivors,Human alphaherpesvirus 1 [33],2
same,ED50,Human alphaherpesvirus 2 [34],1.1 mg/kg
same,Survivors,Human alphaherpesvirus 1 [35],4
same,Survivors,Human alphaherpesvirus 2 [36],5
same,Survivors,Human alphaherpesvirus 2 [37],2
same,Survivors,Human alphaherpesvirus 2 [38],4
same,IC50,Vero,> 300 µg/mL
same,Survivors,Human alphaherpesvirus 2 [39],0
